How the values were obtained:
[1] = system: HeLa; experiment: Antiproliferative activity against human HeLa cells assessed as cell survival ratio at 0.5 uM treated 1 hr before 2Gy ionizing radiation measured after 6 to 8 days by DMR clonogenic assay; assay type: functional
How it was run: (§1)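 HeLa cells seeded in 6-well dishes, incubated overnight at 37 °C/5% CO2, pre-treated 1 h with vehicle or inhibitor (0.1 or 0.5 μM), then given 2 Gy X-ray IR and held overnight. Medium then replaced without compound and culture continued 6-8 days. Colonies Giemsa-stained and counted automatically. DMR = % survival (vehicle, 2 Gy) / % survival (compound, 2 Gy).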

[2] = molecular target: DNA-dependent protein kinase catalytic subunit (Homo sapiens, UniProt P78527); experiment: Inhibition of human DNA-PK using GST-tagged p53N66 as substrate after 1 hr by ELISA-based chemiluminiscence assay
DNA-dependent protein kinase catalytic subunit, sequence (P78527 whole entry): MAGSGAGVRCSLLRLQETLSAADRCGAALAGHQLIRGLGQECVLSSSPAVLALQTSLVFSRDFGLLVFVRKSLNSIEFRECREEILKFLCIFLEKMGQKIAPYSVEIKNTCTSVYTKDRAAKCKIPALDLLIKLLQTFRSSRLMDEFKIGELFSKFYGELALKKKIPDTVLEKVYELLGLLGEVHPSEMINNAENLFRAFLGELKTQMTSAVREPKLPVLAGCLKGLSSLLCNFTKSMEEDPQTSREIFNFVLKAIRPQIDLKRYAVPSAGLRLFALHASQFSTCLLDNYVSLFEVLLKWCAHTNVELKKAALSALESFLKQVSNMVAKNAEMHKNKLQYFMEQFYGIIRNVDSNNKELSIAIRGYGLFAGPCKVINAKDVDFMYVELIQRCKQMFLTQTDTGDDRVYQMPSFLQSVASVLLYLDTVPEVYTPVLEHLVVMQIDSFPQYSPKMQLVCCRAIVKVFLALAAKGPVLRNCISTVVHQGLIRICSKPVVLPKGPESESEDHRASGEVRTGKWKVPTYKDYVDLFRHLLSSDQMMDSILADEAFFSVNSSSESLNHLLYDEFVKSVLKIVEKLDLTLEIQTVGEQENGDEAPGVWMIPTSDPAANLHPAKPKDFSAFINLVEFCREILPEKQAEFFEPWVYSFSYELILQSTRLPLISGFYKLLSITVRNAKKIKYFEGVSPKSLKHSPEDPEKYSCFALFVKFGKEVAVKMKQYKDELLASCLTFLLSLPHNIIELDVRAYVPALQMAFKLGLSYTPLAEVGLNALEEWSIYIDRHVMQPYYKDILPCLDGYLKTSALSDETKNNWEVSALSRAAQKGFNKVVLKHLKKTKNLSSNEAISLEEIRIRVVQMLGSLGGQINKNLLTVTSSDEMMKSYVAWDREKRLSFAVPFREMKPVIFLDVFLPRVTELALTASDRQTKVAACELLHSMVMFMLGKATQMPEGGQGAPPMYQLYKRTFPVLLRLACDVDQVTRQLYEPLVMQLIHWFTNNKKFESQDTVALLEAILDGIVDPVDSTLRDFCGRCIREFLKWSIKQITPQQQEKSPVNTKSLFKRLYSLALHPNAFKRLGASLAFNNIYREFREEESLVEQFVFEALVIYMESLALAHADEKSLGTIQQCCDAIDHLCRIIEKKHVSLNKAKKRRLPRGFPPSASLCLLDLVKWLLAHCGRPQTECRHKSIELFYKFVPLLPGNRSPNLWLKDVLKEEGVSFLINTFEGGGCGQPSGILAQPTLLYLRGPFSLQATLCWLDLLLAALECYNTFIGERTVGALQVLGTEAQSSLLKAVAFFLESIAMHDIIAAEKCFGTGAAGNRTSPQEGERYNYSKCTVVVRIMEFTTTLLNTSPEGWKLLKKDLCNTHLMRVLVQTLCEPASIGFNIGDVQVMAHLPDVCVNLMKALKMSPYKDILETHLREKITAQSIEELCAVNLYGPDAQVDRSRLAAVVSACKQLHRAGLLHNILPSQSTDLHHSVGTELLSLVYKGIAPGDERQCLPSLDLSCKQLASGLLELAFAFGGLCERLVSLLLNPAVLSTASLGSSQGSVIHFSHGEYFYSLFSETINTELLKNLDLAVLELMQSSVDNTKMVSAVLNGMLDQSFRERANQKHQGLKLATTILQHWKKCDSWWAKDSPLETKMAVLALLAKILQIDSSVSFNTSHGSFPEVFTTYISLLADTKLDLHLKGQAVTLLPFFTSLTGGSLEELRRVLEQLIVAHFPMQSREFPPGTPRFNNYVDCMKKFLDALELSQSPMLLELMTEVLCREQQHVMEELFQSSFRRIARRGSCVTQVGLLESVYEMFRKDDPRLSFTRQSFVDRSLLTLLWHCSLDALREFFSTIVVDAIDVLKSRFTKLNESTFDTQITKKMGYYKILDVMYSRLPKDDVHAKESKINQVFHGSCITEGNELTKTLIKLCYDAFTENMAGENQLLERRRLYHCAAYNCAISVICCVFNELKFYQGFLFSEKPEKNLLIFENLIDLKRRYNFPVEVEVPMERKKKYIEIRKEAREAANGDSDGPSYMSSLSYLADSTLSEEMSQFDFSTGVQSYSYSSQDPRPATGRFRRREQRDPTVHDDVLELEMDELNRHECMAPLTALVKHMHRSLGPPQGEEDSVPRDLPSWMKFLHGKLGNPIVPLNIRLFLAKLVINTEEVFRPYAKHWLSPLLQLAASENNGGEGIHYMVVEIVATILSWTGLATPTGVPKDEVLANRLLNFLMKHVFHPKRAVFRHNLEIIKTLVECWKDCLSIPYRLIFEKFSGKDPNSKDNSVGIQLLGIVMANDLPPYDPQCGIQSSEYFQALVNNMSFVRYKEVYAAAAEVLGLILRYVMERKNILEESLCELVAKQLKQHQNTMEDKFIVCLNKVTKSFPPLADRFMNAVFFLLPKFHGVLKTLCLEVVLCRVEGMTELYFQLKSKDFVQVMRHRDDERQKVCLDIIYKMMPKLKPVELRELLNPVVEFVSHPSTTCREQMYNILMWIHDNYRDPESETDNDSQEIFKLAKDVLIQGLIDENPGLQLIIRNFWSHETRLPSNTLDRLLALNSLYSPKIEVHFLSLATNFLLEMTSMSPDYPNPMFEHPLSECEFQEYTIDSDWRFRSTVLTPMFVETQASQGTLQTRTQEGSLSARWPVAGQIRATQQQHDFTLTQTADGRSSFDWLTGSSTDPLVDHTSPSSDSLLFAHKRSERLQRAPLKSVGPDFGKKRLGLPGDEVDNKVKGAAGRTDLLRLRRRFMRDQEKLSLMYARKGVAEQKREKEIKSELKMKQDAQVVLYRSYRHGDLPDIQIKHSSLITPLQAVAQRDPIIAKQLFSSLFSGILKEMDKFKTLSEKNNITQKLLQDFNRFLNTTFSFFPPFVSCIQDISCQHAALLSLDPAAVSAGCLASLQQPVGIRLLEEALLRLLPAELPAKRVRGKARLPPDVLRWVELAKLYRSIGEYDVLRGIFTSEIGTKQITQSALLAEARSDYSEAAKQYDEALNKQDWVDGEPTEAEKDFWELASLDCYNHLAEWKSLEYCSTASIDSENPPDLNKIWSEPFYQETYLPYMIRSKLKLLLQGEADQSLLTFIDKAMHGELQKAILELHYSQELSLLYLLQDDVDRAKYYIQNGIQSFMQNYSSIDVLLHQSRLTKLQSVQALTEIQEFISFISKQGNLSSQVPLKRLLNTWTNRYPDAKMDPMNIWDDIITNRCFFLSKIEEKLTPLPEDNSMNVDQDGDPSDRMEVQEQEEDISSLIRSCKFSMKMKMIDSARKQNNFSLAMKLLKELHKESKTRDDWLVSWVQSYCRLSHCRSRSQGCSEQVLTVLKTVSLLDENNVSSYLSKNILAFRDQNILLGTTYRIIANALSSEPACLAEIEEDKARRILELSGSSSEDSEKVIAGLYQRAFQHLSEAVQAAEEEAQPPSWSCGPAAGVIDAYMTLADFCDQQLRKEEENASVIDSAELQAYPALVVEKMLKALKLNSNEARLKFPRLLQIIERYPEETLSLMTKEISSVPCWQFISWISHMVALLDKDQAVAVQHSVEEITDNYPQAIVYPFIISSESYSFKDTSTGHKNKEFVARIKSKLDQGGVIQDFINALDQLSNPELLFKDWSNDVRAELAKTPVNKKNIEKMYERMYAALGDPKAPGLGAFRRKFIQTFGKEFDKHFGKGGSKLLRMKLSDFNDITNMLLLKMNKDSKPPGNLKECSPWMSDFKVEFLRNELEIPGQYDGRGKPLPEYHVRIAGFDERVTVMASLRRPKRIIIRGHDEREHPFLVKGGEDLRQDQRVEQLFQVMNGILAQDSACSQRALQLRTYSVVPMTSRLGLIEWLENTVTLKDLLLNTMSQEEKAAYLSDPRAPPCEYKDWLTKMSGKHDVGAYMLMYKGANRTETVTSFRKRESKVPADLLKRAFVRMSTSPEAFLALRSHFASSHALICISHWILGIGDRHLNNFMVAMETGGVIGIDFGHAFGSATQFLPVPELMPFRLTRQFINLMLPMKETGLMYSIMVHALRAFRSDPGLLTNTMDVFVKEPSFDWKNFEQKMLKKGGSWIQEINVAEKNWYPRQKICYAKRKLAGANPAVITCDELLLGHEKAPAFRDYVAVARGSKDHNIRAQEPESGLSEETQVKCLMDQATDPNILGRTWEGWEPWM

[3] = system: HeLa; experiment: Antiproliferative activity against human HeLa cells assessed as cell survival ratio at 0.1 uM treated 1 hr before 2Gy ionizing radiation measured after 6 to 8 days by DMR clonogenic assay; assay type: functional; how it was run: as §1

SMILES	Ratio [1]	IC50 [2]	Ratio [3]
O=C(CN1CCCNCC1)Nc1ccc(-c2cccc3c(=O)cc(N4CCOCC4)oc23)c2sc3ccccc3c12	1.5	22 nM	1.4
O=C(CCN1CCN(c2ccc(F)cc2)CC1)Nc1ccc(-c2cccc3c(=O)cc(N4CCOCC4)oc23)c2sc3ccccc3c12	3.8	30 nM	1.5
O=C(CCNCC1CCCO1)Nc1ccc(-c2cccc3c(=O)cc(N4CCOCC4)oc23)c2sc3ccccc3c12 (stereo not drawn)	4.7	7 nM	2
CC(C)N1CCN(CCC(=O)Nc2ccc(-c3cccc4c(=O)cc(N5CCOCC5)oc34)c3sc4ccccc4c23)CC1	3.6	37 nM	1.2
CCN(CC)CC(=O)Nc1ccc(-c2cccc3c(=O)cc(N4CCOCC4)oc23)c2sc3ccccc3c12	3.7	84 nM	1.2
O=C(COc1ccc(-c2cccc3c(=O)cc(N4CCOCC4)oc23)c2sc3ccccc3c12)N1CCCCC1	5.1	19 nM	1.4
O=C(CNCC1CCCO1)Nc1ccc(-c2cccc3c(=O)cc(N4CCOCC4)oc23)c2sc3ccccc3c12 (stereo not drawn)	7.7	14 nM	1.7
O=C(CN1CCOCC1)Nc1ccc(-c2cccc3c(=O)cc(N4CCOCC4)oc23)c2sc3ccccc3c12	12.8	11 nM	3.9
C[C@@H]1CN(CC(=O)Nc2ccc(-c3cccc4c(=O)cc(N5CCOCC5)oc34)c3sc4ccccc4c23)C[C@H](C)O1	8.2	4 nM	1.3
CCN(CC)CCC(=O)Nc1ccc(-c2cccc3c(=O)cc(N4CCOCC4)oc23)c2sc3ccccc3c12	5.7	12 nM	1.8
O=C(CN1CCNCC1)Nc1ccc(-c2cccc3c(=O)cc(N4CCOCC4)oc23)c2sc3ccccc3c12	5	24 nM	1.4
COCCNCCC(=O)Nc1ccc(-c2cccc3c(=O)cc(N4CCOCC4)oc23)c2sc3ccccc3c12	5.9	8 nM	2.3
CN(C)CCN1CCN(CCC(=O)Nc2ccc(-c3cccc4c(=O)cc(N5CCOCC5)oc34)c3sc4ccccc4c23)CC1	1.3	10 nM	1.1
O=C(CCN1CCOCC1)Nc1ccc(-c2cccc3c(=O)cc(N4CCOCC4)oc23)c2sc3ccccc3c12	6.1	41 nM	2
O=C(CCNCCN1CCCCC1)Nc1ccc(-c2cccc3c(=O)cc(N4CCOCC4)oc23)c2sc3ccccc3c12	3.3	33 nM	1
O=C(CN1CCN(c2ccc(F)cc2)CC1)Nc1ccc(-c2cccc3c(=O)cc(N4CCOCC4)oc23)c2sc3ccccc3c12	4.9	15 nM	1
CC(=O)N1CCN(CC(=O)Nc2ccc(-c3cccc4c(=O)cc(N5CCOCC5)oc34)c3sc4ccccc4c23)CC1	4.8	5 nM	1.4
NCCNCC(=O)Nc1ccc(-c2cccc3c(=O)cc(N4CCOCC4)oc23)c2sc3ccccc3c12	1.5	16 nM	1.1
CC(C)N1CCN(C(=O)COc2ccc(-c3cccc4c(=O)cc(N5CCOCC5)oc34)c3sc4ccccc4c23)CC1	3.1	16 nM	1.3
CN(C)CCN1CCN(CC(=O)Nc2ccc(-c3cccc4c(=O)cc(N5CCOCC5)oc34)c3sc4ccccc4c23)CC1	5.9	10 nM	1.7
O=c1cc(N2CCOCC2)oc2c(-c3ccc(OCCN4CCCCC4)c4c3sc3ccccc34)cccc12	3.5	20 nM	1.4
O=C(CCNCCN1CCOCC1)Nc1ccc(-c2cccc3c(=O)cc(N4CCOCC4)oc23)c2sc3ccccc3c12	1.9	6 nM	1.3
CCN(CC(=O)Nc1ccc(-c2cccc3c(=O)cc(N4CCOCC4)oc23)c2sc3ccccc3c12)Cc1ccncc1	14.1	8 nM	1.5
O=C(CN1CCN(c2ccccn2)CC1)Nc1ccc(-c2cccc3c(=O)cc(N4CCOCC4)oc23)c2sc3ccccc3c12	9.9	7 nM	1.8
CC(=O)N1CCN(C(=O)COc2ccc(-c3cccc4c(=O)cc(N5CCOCC5)oc34)c3sc4ccccc4c23)CC1	1.6	16 nM	1
CN(CC(N)=O)C(=O)COc1ccc(-c2cccc3c(=O)cc(N4CCOCC4)oc23)c2sc3ccccc3c12	1.4	11 nM	0.9
O=C(CCN1CCN(CCOCCO)CC1)Nc1ccc(-c2cccc3c(=O)cc(N4CCOCC4)oc23)c2sc3ccccc3c12	1	29 nM	1.1

SMILES	Ratio [1]	IC50 [2]	Ratio [3]
O=C(CN1CCCN(CCO)CC1)Nc1ccc(-c2cccc3c(=O)cc(N4CCOCC4)oc23)c2sc3ccccc3c12	3.3	30 nM	1.2
O=C(CCN1CCCCCC1)Nc1ccc(-c2cccc3c(=O)cc(N4CCOCC4)oc23)c2sc3ccccc3c12	8.4	11 nM	3.1
CN1CCCC1CCNCCC(=O)Nc1ccc(-c2cccc3c(=O)cc(N4CCOCC4)oc23)c2sc3ccccc3c12 (stereo not drawn)	1.2	13 nM	1.3
O=C(CCN1CCCCC1)Nc1ccc(-c2cccc3c(=O)cc(N4CCOCC4)oc23)c2sc3ccccc3c12	5	37 nM	1.9
CN(CCOc1ccc(-c2cccc3c(=O)cc(N4CCOCC4)oc23)c2sc3ccccc3c12)CC(N)=O	7.7	3 nM	1.4
O=C(CCN1CCN(c2ncccn2)CC1)Nc1ccc(-c2cccc3c(=O)cc(N4CCOCC4)oc23)c2sc3ccccc3c12	7.1	18 nM	1.6
CN(C)CCN(C)CC(=O)Nc1ccc(-c2cccc3c(=O)cc(N4CCOCC4)oc23)c2sc3ccccc3c12	5.7	57 nM	1.1
CN1CCCN(CC(=O)Nc2ccc(-c3cccc4c(=O)cc(N5CCOCC5)oc34)c3sc4ccccc4c23)CC1	7.6	55 nM	1.7
O=C(CCNCCO)Nc1ccc(-c2cccc3c(=O)cc(N4CCOCC4)oc23)c2sc3ccccc3c12	0.9	10 nM	0.9
O=C(CN1CCN(CCOCCO)CC1)Nc1ccc(-c2cccc3c(=O)cc(N4CCOCC4)oc23)c2sc3ccccc3c12	3.2	6 nM	1.6
CN(C)CCOc1ccc(-c2cccc3c(=O)cc(N4CCOCC4)oc23)c2sc3ccccc3c12	3.3	8 nM	1.8
C[C@@H]1CN(C(=O)COc2ccc(-c3cccc4c(=O)cc(N5CCOCC5)oc34)c3sc4ccccc4c23)C[C@H](C)O1	1	61 nM	0.9
COc1ccc(CNCC(=O)Nc2ccc(-c3cccc4c(=O)cc(N5CCOCC5)oc34)c3sc4ccccc4c23)cc1	6.8	38 nM	1.4
NCCC(=O)Nc1ccc(-c2cccc3c(=O)cc(N4CCOCC4)oc23)c2sc3ccccc3c12	1.4	8 nM	1.1
CN(C)CCN(C)CCC(=O)Nc1ccc(-c2cccc3c(=O)cc(N4CCOCC4)oc23)c2sc3ccccc3c12	5.1	78 nM	1.2
O=C(CN1CCCCC1)Nc1ccc(-c2cccc3c(=O)cc(N4CCOCC4)oc23)c2sc3ccccc3c12	10.4	21 nM	1.2
CCN1CCCC1CNCCC(=O)Nc1ccc(-c2cccc3c(=O)cc(N4CCOCC4)oc23)c2sc3ccccc3c12 (stereo not drawn)	1.7	49 nM	1.2
O=c1cc(N2CCOCC2)oc2c(-c3ccc(OCCNCCN4CCOCC4)c4c3sc3ccccc34)cccc12	10.1	7 nM	1.4
CN1CCN(CCOc2ccc(-c3cccc4c(=O)cc(N5CCOCC5)oc34)c3sc4ccccc4c23)CC1	5.1	7 nM	3.1
COCCN1CCN(CCC(=O)Nc2ccc(-c3cccc4c(=O)cc(N5CCOCC5)oc34)c3sc4ccccc4c23)CC1	3.5	19 nM	1.3
O=C(COc1ccc(-c2cccc3c(=O)cc(N4CCOCC4)oc23)c2sc3ccccc3c12)NCc1ccncc1	1.1	10 nM	1
CCN1CCCC1CNCC(=O)Nc1ccc(-c2cccc3c(=O)cc(N4CCOCC4)oc23)c2sc3ccccc3c12 (stereo not drawn)	5.9	30 nM	1.2
O=C(CNCCO)Nc1ccc(-c2cccc3c(=O)cc(N4CCOCC4)oc23)c2sc3ccccc3c12	6.2	8 nM	1.6
CC(C)N1CCN(CCOc2ccc(-c3cccc4c(=O)cc(N5CCOCC5)oc34)c3sc4ccccc4c23)CC1	6.3	3 nM	1.6
CCN(CCC(=O)Nc1ccc(-c2cccc3c(=O)cc(N4CCOCC4)oc23)c2sc3ccccc3c12)Cc1ccncc1	1.6	31 nM	1
CN(C)CCN(C)CCOc1ccc(-c2cccc3c(=O)cc(N4CCOCC4)oc23)c2sc3ccccc3c12	–	5 nM	–
CCN(CC)CCOc1ccc(-c2cccc3c(=O)cc(N4CCOCC4)oc23)c2sc3ccccc3c12	–	22 nM	–

Reference: ChEMBL document CHEMBL2417539, “1-substituted (Dibenzo[b,d]thiophen-4-yl)-2-morpholino-4H-chromen-4-ones endowed with dual DNA-PK/PI3-K inhibitory activity” (J Med Chem, 2013)
